Reference: ChEMBL document CHEMBL4373647, “Design, synthesis, and antimicrobial evaluation of 1,4-dihydroindeno[1,2-c]pyrazole tethered carbohydrazide hybrids: exploring their in silico ADMET, ergosterol inhibition and ROS inducing potential” (Medchemcomm, 2019)
Converted amounts (≈) assume the structure as drawn. The source made the active and inactive calls. The calls are words filed in the database; no cut-off is given here.

What was measured:
Type in all cases: functional
Micrococcus luteus [1] = experiment: Antibacterial activity against Micrococcus luteus MTCC 2470 assessed as inhibition of bacterial growth incubated for 24 hrs by agar well diffusion method; conditions: MTCC 2470, 24 h
Outline: (§1)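 Strains from MTCC; inoculum at 0.5 McFarland spread on Mueller-Hinton agar; 6 mm wells loaded with compound over 125–0.97 µg/mL; ciprofloxacin positive control (same range), DMSO negative control. Plates held 24 h at 37 °C; MIC taken as lowest concentration giving a clear inhibition zone. Triplicate runs, mean MIC reported.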

Staphylococcus aureus [2] = experiment: Antibacterial activity against Staphylococcus aureus MTCC 96 assessed as inhibition of bacterial growth incubated for 24 hrs by agar well diffusion method; conditions: MTCC 96, 24 h; outline: as §1
Staphylococcus aureus [3] = experiment: Antibacterial activity against Staphylococcus aureus MLS-16 MTCC 2940 assessed as inhibition of bacterial growth incubated for 24 hrs by agar well diffusion method; conditions: MLS-16 MTCC 2940, 24 h; outline: as §1
Bacillus subtilis [4] = experiment: Antibacterial activity against Bacillus subtilis MTCC 121 assessed as inhibition of bacterial growth incubated for 24 hrs by agar well diffusion method; conditions: MTCC 121, 24 h; outline: as §1
Escherichia coli [5] = experiment: Antibacterial activity against Escherichia coli MTCC 739 assessed as inhibition of bacterial growth incubated for 24 hrs by agar well diffusion method; conditions: MTCC 739, 24 h; outline: as §1
Pseudomonas aeruginosa [6] = experiment: Antibacterial activity against Pseudomonas aeruginosa MTCC 2453 assessed as inhibition of bacterial growth incubated for 24 hrs by agar well diffusion method; conditions: MTCC 2453, 24 h; outline: as §1
Raoultella planticola [7] = experiment: Antibacterial activity against Klebsiella planticola MTCC 530 assessed as inhibition of bacterial growth incubated for 24 hrs by agar well diffusion method; conditions: MTCC 530, 24 h; outline: as §1
Candida albicans = experiment: Antifungal activity against Candida albicans MTCC 3017 assessed as inhibition of fungal growth incubated for 24 hrs by agar well diffusion method
Outline: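 Candida strains from MTCC, pre-cultured and spread on Mueller Hinton agar. Wells received compound dissolved in 10% DMSO, 125–0.97 µg/mL; miconazole standard over the same range, DMSO negative control. After 24 h at 37 °C, MIC was read as the lowest concentration giving an inhibition zone. Duplicate experiments, means given.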

Micrococcus luteus [8] = experiment: Bactericidal activity against Micrococcus luteus MTCC 2470 assessed as bacterial killing incubated for 24 hrs; conditions: MTCC 2470, 24 h
Outline: (§2)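 Broth tube assay: compound at 0–125 µg/mL in Mueller Hinton broth, overnight culture added to 0.5 McFarland (1.5 × 10^8 cfu/mL), held 24 h at 37 °C. 10 µL from each tube plated on Mueller Hinton agar. MBC is the lowest concentration that kills the strain. Duplicates, means reported.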

Staphylococcus aureus [9] = experiment: Bactericidal activity against Staphylococcus aureus MTCC 96 assessed as bacterial killing incubated for 24 hrs; conditions: MTCC 96, 24 h; outline: as §2
Staphylococcus aureus [10] = experiment: Bactericidal activity against Staphylococcus aureus MLS-16 MTCC 2940 assessed as bacterial killing incubated for 24 hrs; conditions: MLS-16 MTCC 2940, 24 h; outline: as §2
Bacillus subtilis [11] = experiment: Bactericidal activity against Bacillus subtilis MTCC 121 assessed as bacterial killing incubated for 24 hrs; conditions: MTCC 121, 24 h; outline: as §2
Escherichia coli [12] = experiment: Bactericidal activity against Escherichia coli MTCC 739 assessed as bacterial killing incubated for 24 hrs; conditions: MTCC 739, 24 h; outline: as §2
Pseudomonas aeruginosa [13] = experiment: Bactericidal activity against Pseudomonas aeruginosa MTCC 2453 assessed as bacterial killing incubated for 24 hrs; conditions: MTCC 2453, 24 h; outline: as §2
Raoultella planticola [14] = experiment: Bactericidal activity against Klebsiella planticola MTCC 530 assessed as bacterial killing incubated for 24 hrs; conditions: MTCC 530, 24 h; outline: as §2

Structure (SMILES) | MIC (Micrococcus luteus [1]) [µg/mL] | MIC (Staphylococcus aureus [2]) [µg/mL] | MIC (Staphylococcus aureus [3]) [µg/mL] | MIC (Bacillus subtilis [4]) [µg/mL] | MIC (Escherichia coli [5]) [µg/mL] | MIC (Pseudomonas aeruginosa [6]) [µg/mL] | MIC (Candida albicans; MTCC 3017, 24 h) [µg/mL] | MIC (Raoultella planticola [7]) [µg/mL] | MIC (Candida albicans) | MBC (Micrococcus luteus [8]) [µg/mL] | MBC (Staphylococcus aureus [9]) [µg/mL] | MBC (Staphylococcus aureus [10]) [µg/mL] | MBC (Bacillus subtilis [11]) [µg/mL] | MBC (Escherichia coli [12]) [µg/mL] | MBC (Pseudomonas aeruginosa [13]) [µg/mL] | MBC (Raoultella planticola [14]) [µg/mL]
COc1ccc(/C=N/NC(=O)c2n[nH]c3c2Cc2ccccc2-3)cc1OC | > 125 | > 125 | > 125 | > 125 | > 125 | > 125 | > 125 | > 125 | – | – | – | – | – | – | – | –
COc1cc(/C=N/NC(=O)c2n[nH]c3c2Cc2cc(F)ccc2-3)ccc1O | > 125 | > 125 | 3.9 (≈ 10.6 µM) | > 125 | > 125 | > 125 | 31.2 (≈ 85.2 µM) | > 125 | – | – | – | – | – | – | – | –
O=C(O)c1cn(C2CC2)c2cc(N3CCNCC3)c(F)cc2c1=O [CIPROFLOXACIN] | 0.9 (≈ 2.72 µM) | 0.9 (≈ 2.72 µM) | 0.9 (≈ 2.72 µM) | 0.9 (≈ 2.72 µM) | 0.9 (≈ 2.72 µM) | 0.9 (≈ 2.72 µM) | – | 0.9 (≈ 2.72 µM) | inactive | 1.9 (≈ 5.73 µM) | 1.9 (≈ 5.73 µM) | 1.9 (≈ 5.73 µM) | 1.9 (≈ 5.73 µM) | 1.9 (≈ 5.73 µM) | 1.9 (≈ 5.73 µM) | 1.9 (≈ 5.73 µM)
COc1ccc2c(c1)Cc1c(C(=O)N/N=C/c3ccc(O)cc3)n[nH]c1-2 | 3.9 (≈ 11.2 µM) | 7.8 (≈ 22.4 µM) | 7.8 (≈ 22.4 µM) | 7.8 (≈ 22.4 µM) | > 125 | > 125 | > 125 | > 125 | – | – | – | – | – | – | – | –
COc1ccc(/C=N/NC(=O)c2n[nH]c3c2Cc2cc(F)ccc2-3)cc1OC | > 125 | > 125 | 3.9 (≈ 10.3 µM) | > 125 | > 125 | > 125 | > 125 | > 125 | – | – | – | – | – | – | – | –
O=C(N/N=C/c1c(F)cc(F)cc1F)c1n[nH]c2c1Cc1ccccc1-2 | > 125 | > 125 | > 125 | 15.6 (≈ 43.8 µM) | > 125 | > 125 | > 125 | > 125 | – | – | – | – | – | – | – | –
COc1ccc2c(c1)Cc1c(C(=O)N/N=C/c3ccc(Cl)cc3)n[nH]c1-2 | 3.9 (≈ 10.6 µM) | 3.9 (≈ 10.6 µM) | 7.8 (≈ 21.3 µM) | 7.8 (≈ 21.3 µM) | 3.9 (≈ 10.6 µM) | > 125 | > 125 | > 125 | – | – | – | – | – | – | – | –

Continued, in another order:

MIC (Micrococcus luteus [1]) [µg/mL] | MIC (Staphylococcus aureus [2]) [µg/mL] | MIC (Staphylococcus aureus [3]) [µg/mL] | MIC (Bacillus subtilis [4]) [µg/mL] | MIC (Escherichia coli [5]) [µg/mL] | MIC (Pseudomonas aeruginosa [6]) [µg/mL] | MIC (Candida albicans; MTCC 3017, 24 h) [µg/mL] | Structure (SMILES) | MIC (Raoultella planticola [7]) [µg/mL] | MIC (Candida albicans) | MBC (Micrococcus luteus [8]) [µg/mL] | MBC (Staphylococcus aureus [9]) [µg/mL] | MBC (Staphylococcus aureus [10]) [µg/mL] | MBC (Bacillus subtilis [11]) [µg/mL] | MBC (Escherichia coli [12]) [µg/mL] | MBC (Pseudomonas aeruginosa [13]) [µg/mL] | MBC (Raoultella planticola [14]) [µg/mL]
7.8 (≈ 19 µM) | 3.9 (≈ 9.5 µM) | 7.8 (≈ 19 µM) | 3.9 (≈ 9.5 µM) | 3.9 (≈ 9.5 µM) | 7.8 (≈ 19 µM) | > 125 | COc1cc(/C=N/NC(=O)c2n[nH]c3c2Cc2cc(F)ccc2-3)cc(OC)c1OC | 7.8 (≈ 19 µM) | – | – | – | – | – | – | – | –
3.9 (≈ 9.94 µM) | 3.9 (≈ 9.94 µM) | 7.8 (≈ 19.9 µM) | 7.8 (≈ 19.9 µM) | > 125 | > 125 | > 125 | COc1ccc2c(c1)Cc1c(C(=O)N/N=C/c3ccc(OC)c(OC)c3)n[nH]c1-2 | > 125 | – | – | – | – | – | – | – | –
> 125 | 15.6 (≈ 40.9 µM) | 15.6 (≈ 40.9 µM) | 15.6 (≈ 40.9 µM) | > 125 | > 125 | > 125 | O=C(N/N=C/c1ccc(Br)cc1)c1n[nH]c2c1Cc1ccccc1-2 | > 125 | – | – | – | – | – | – | – | –
> 125 | 15.6 (≈ 39.8 µM) | 15.6 (≈ 39.8 µM) | 7.8 (≈ 19.9 µM) | > 125 | > 125 | > 125 | COc1cc(/C=N/NC(=O)c2n[nH]c3c2Cc2ccccc2-3)cc(OC)c1OC | > 125 | – | – | – | – | – | – | – | –
> 125 | 7.8 (≈ 19.5 µM) | 15.6 (≈ 39.1 µM) | 7.8 (≈ 19.5 µM) | > 125 | > 125 | > 125 | O=C(N/N=C/c1ccc(Br)cc1)c1n[nH]c2c1Cc1cc(F)ccc1-2 | > 125 | – | – | – | – | – | – | – | –
> 125 | 15.6 (≈ 44 µM) | 15.6 (≈ 44 µM) | 7.8 (≈ 22 µM) | > 125 | > 125 | > 125 | O=C(N/N=C/c1ccc(Cl)cc1)c1n[nH]c2c1Cc1cc(F)ccc1-2 | > 125 | – | – | – | – | – | – | – | –
> 125 | 3.9 (≈ 11.6 µM) | 3.9 (≈ 11.6 µM) | 7.8 (≈ 23.2 µM) | 7.8 (≈ 23.2 µM) | > 125 | > 125 | O=C(N/N=C/c1ccc(Cl)cc1)c1n[nH]c2c1Cc1ccccc1-2 | > 125 | – | – | – | – | – | – | – | –
> 125 | 7.8 (≈ 20.8 µM) | 3.9 (≈ 10.4 µM) | 7.8 (≈ 20.8 µM) | > 125 | > 125 | 31.2 (≈ 83.4 µM) | O=C(N/N=C/c1c(F)cc(F)cc1F)c1n[nH]c2c1Cc1cc(F)ccc1-2 | > 125 | – | – | – | – | – | – | – | –
> 125 | > 125 | > 125 | > 125 | > 125 | > 125 | > 125 | COc1ccc2c(c1)Cc1c(C(=O)N/N=C/c3ccc(Br)cc3)n[nH]c1-2 | > 125 | – | – | – | – | – | – | – | –
3.9 (≈ 9.23 µM) | 15.6 (≈ 36.9 µM) | 7.8 (≈ 18.5 µM) | 3.9 (≈ 9.23 µM) | > 125 | > 125 | > 125 | COc1ccc2c(c1)Cc1c(C(=O)N/N=C/c3cc(OC)c(OC)c(OC)c3)n[nH]c1-2 | > 125 | – | – | – | – | – | – | – | –
